According to article PMC10413622 (Nuclear medicine and biology, 2022):
“Also recorded” adds a separate entry of the source.

How the values were obtained:
[1] = tested on: other purinergic receptors; settings: cited from earlier work
[2] = Microsome stability assay; format: in vitro ADME, mouse; settings: 1 μM test compound, NADPH, 37 °C
In short: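 Mouse liver microsomes in 100 mM K₃PO₄ pH 7.4 with 10 mM MgCl₂ and 1 μM test compound were pre-incubated 10 min at 37 °C. Reactions were started with 1 mM NADPH. They were quenched at 0, 10, 20 and 40 min with stop solution in acetonitrile, centrifuged at 4000g for 20 min, diluted in 0.1% formic acid and quantified by LC-MS/MS.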

P2Y12R = settings: read-out: IC50 (affinity); cited from earlier work
[3] = determined at pH 6.8; cited from earlier work
Caco-2 cells = assay: Caco-2 permeability assay; format: in vitro ADME; settings: 10 μM, pH 7.4, 2 h
In short: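 Caco-2 cells grown in DMEM under 5% CO₂, seeded at 5 × 10⁵/well on polycarbonate filter inserts and differentiated 21 ± 4 days. Test compound at 10 μM final in HBSS with 25 mM HEPES, pH 7.4, 37 °C, added donor side. A→B and B→A runs were done with and without elacridar. Receiver was sampled over 2 h and donor at 0 and 2 h, then analysed by LC-MS/MS. Papp = […]/(A × C₀,donor) × 10⁶.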

[4] = Dynamic PET/CT imaging in mice; format: in vivo, mouse
In short: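 Subjects were female C57BL/6 wild-type mice aged 3 months and one male P2Y12R total-KO mouse (C57BL/6 background, 11 months), under isoflurane (2–3.5% induction, 1–2.5% maintenance). Tracer was given by tail vein at 300 μCi, formulated in saline with 10% ethanol. Imaging was 60 min list-mode dynamic PET (4×15 s, 4×1 min, 11×5 min), OSEM-3D with scatter and attenuation correction, then CT. ROIs were applied to dynamic data to give TACs in %ID/g.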

[5] = Stability of radiotracer in formulation; format: physicochemical
[6] = In vitro human plasma stability of radiotracer; format: in vitro ADME; settings: 37 °C, HPLC
In short: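 Formulated radiotracer (46 μCi) was mixed into human plasma, with aliquots held at 37 °C. Aliquots were quenched at 0, 5, 15, 30 and 60 min with ice-cold MeCN and centrifuged at 12,500g for 10 min. Supernatant went to radio-HPLC (C18, 70–95% MeCN with 0.1% TFA over 15 min). Controls of tracer without plasma were run at 0 and 60 min.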

[7] = mouse, in vivo, 1 h
[8] = MicroPET imaging in rhesus macaque; format: in vivo; settings: rhesus macaque n = 1, i.v. bolus, 60 min dynamic scan
In short: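 One mature female rhesus monkey (9.36 kg) was anaesthetised with Telazol, intubated, and maintained on isoflurane, with a hind-limb venous catheter and head secured. Tracer 4.90 mCi was given as a bolus over 1 min. The brain was imaged for 60 min (5×1, 2×2.5, 2×5, 4×10 min frames), with attenuation and scatter correction and 3D MAP reconstruction. A whole-brain volumetric ROI drawn on the summed image gave the TAC.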

[9] = mice, i.v., 5 min post injection

Row | SMILES | selectivity for P2Y12R over other purinergic receptors [1] | half-life in mouse liver microsomes [2] [min] | IC50 (P2Y12R) [µM] | logD [3] | Caco-2 efflux ratio BA/AB (Caco-2 cells) | Caco-2 apparent permeability AB (Caco-2 cells; A→B) | CNS uptake in P2Y12R knockout mouse (PET) ([4]; P2Y12R total KO male mouse n = 1, 60 min dynamic scan) | brain uptake (PET) [4, 9] [%ID/g] | liver uptake (PET) [4, 9] [%ID/g] | brain peak uptake (PET) ([4]; naïve wild-type mice n = 3, i.v., 15 s post injection) [%ID/g] | intact tracer after incubation in formulation ([5]; 90 min in formulation (saline with 10% ethanol)) [%] | time stable in formulation and resistant to radiolysis ([5]; post end-of-synthesis) [min] | loss of parent / radio-metabolites in human plasma ([6]; 0-60 min incubation) | intact tracer after incubation in human serum ([6]; 60 min incubation) [%] | ex vivo biodistribution, blood [7] | ex vivo biodistribution, brain [7] | ex vivo biodistribution, liver [7] [%ID/g] | peak brain uptake (PET) [8] [SUV]
1 | CCOC(=O)c1cc(C#N)c(N2CCC(C(=O)NS(=O)(=O)Cc3ccccc3)CC2)nc1C [AZD1283] | selective for P2Y12R over other purinergic receptors | 37 | 0.011 | 2.8 | 5.3 | 4.48 |  |  |  |  |  |  |  |  |  |  |  | 
2 | CCOC(=O)c1cc([11C]#N)c(N2CCC(C(=O)NS(=O)(=O)Cc3ccccc3)CC2)nc1C [[^11C]AZD1283] |  |  |  |  |  |  | no CNS uptake | 0.55 ± 0.37 | 58.28 ± 18.75 | 3.46 ± 2.0 | > 99 | > 90 | no loss of parent or detection of radio-metabolites; also recorded: no loss of parent tracer or appearance of radio-metabolites | > 99 | 0.9% ± 0.40 %ID/g | 0.02% ± 0.01 %ID/g | 106 ± 29.70 | 0.37
